Laboratory results as given in ChEMBL document CHEMBL4351017, “Selenocoumarins as new multitarget antiproliferative agents: Synthesis, biological evaluation and in silico calculations” (Eur J Med Chem, 2019).
Calls of active or inactive are those of the source. No cut-off for these calls is given here.

Experiments:
T47D [1] = assay: Antiproliferative activity against human T47D cells assessed as growth inhibition measured after 48 hrs by sulforhodamine B assay; type: functional
How it was run: (§1)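 NCI protocol with minor modifications. DMSO stocks at 40 mM. Cells exposed for 48 h to serial decimal dilutions, 0.001–100 µM. GI50 in µM from at least two independent experiments, with SD.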

A549 = assay: Antiproliferative activity against human A549 cells assessed as growth inhibition measured after 48 hrs by sulforhodamine B assay; type: functional; details: A549, 48 h; how it was run: as §1
HeLa [2] = assay: Antiproliferative activity against human HeLa cells assessed as growth inhibition measured after 48 hrs by sulforhodamine B assay; type: functional; how it was run: as §1
WiDr [3] = assay: Antiproliferative activity against human WiDr cells assessed as growth inhibition measured after 48 hrs by sulforhodamine B assay; type: functional; how it was run: as §1
HBL-100 = assay: Antiproliferative activity against human HBL100 cells assessed as growth inhibition measured after 48 hrs by sulforhodamine B assay; type: functional; details: HBL-100, 48 h; how it was run: as §1
SW1573 [4] = assay: Antiproliferative activity against human SW1573 cells over-expressing P-gp incubated for 48 hrs in absence of P-gp and CYP3A4/5 inhibitor verapamil by sulforhodamine B assay; type: functional; details: SW1573, 48 h
How it was run: (§2)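 Wild-type and P-gp-overexpressing SW1573 cells were grown in RPMI 1640 with 1 mM glutamine, 5% FBS and antibiotics at 37 °C. Cells were exposed for 48 h to serial decimal dilutions, 0.001–100 µM, with or without 10 µM verapamil. GI50 values come from at least two independent experiments, with SD.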

SW1573 [5] = assay: Antiproliferative activity against human SW1573 cells over-expressing P-gp incubated for 48 hrs in presence of P-gp and CYP3A4/5 inhibitor verapamil by sulforhodamine B assay; type: functional; details: SW1573, 48 h; how it was run: as §2
SW1573 [6] = assay: Antiproliferative activity against human SW1573 cells incubated for 48 hrs in absence of P-gp and CYP3A4/5 inhibitor verapamil by sulforhodamine B assay; type: functional; details: SW1573, 48 h; how it was run: as §2
SW1573 [7] = assay: (§3) Resistance factor, ratio of GI50 for antiproliferative activity against human SW1573 cells over-expressing P-gp incubated for 48 hrs in presence of P-gp and CYP3A4/5 inhibitor verapamil by sulforhodamine assay to GI50 for antiproliferative activity against human SW1573 cells incubated for 48 hrs in presence of P-gp and CYP3A4/5 inhibitor verapamil by sulforhodamine B assay; type: functional
How it was run: (§4)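 Resistance factor: GI50 in SW1573/PGP divided by GI50 in wild-type SW1573. Both came from 48 h exposure, with or without 10 µM verapamil. GI50 values are from at least two independent experiments.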

SW1573 [8] = assay: Antiproliferative activity against human SW1573 cells incubated for 48 hrs in presence of P-gp and CYP3A4/5 inhibitor verapamil by sulforhodamine B assay; type: functional; details: SW1573, 48 h; how it was run: as §2
HeLa [9] = assay: Anticancer activity against human HeLa cells assessed as increase in ROS production at 10 uM measured after 48 hrs by ROS-GloTM H2O2 assay; type: functional, cell-based
How it was run: (§5)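 HeLa cells in RPMI 1640 with 1 mM glutamine, 5% FBS and antibiotics, 37 °C, 5% CO2. Exposed to compound at 1 or 10 µM for 48 h. ROS (H2O2) read with a non-lytic, HRP-free luminescent kit per the manufacturer.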

SW1573 [10] = assay: as §3, with “hrs in absence of P-gp” for “hrs in presence of P-gp”, “by sulforhodamine B assay to” for “by sulforhodamine assay to”; type: functional; how it was run: as §4
[11] = (§6) Cytotoxicity against human hTERT-BJ cells assessed as growth inhibition measured after 48 hrs by sulforhodamine B assay; type: cell-based; details: hTERT-BJ cells
How it was run: as §1, with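 “modifications. Human tumour lines or fibroblasts in RPMI 1640 with 1 mM glutamine, 5% FBS and antibiotics, 37 °C, 5% CO2, low passage.” for “modifications.”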

WiDr [12] = assay: Potency index, ratio of GI50 for CDDP to test compound GI50 for antiproliferative activity against human WiDr cells; type: functional
HeLa [13] = assay: Anticancer activity against human HeLa cells assessed as increase in ROS production at 1 uM measured after 48 hrs by ROS-GloTM H2O2 assay; type: functional, cell-based; how it was run: as §5
[14] = molecular target: T1, Histone deacetylase 8 (Homo sapiens) (UniProt Q9BY41); assay: Potency index, ratio of inhibition activity of trichostatin to inhibition activity of compound HDAC8 (unknown origin)
T1 sequence (whole entry): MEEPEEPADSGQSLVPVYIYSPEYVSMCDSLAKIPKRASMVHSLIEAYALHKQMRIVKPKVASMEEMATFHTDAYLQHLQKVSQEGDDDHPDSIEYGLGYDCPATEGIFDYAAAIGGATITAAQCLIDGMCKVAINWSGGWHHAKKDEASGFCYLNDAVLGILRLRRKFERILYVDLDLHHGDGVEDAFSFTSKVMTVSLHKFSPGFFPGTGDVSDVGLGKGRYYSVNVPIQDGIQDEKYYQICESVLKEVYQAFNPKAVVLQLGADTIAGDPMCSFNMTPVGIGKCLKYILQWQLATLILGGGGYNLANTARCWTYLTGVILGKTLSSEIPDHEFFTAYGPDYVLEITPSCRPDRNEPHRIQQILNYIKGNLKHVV

T47D [15] = assay: Potency index, ratio of GI50 for CDDP to test compound GI50 for antiproliferative activity against human T47D cells; type: functional
hTERT-BJ = assay: as §6; type: cell-based; details: htert-bj, 48 h
How it was run: as §1, with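 “modifications. Human tumour lines or fibroblasts in RPMI 1640 with 1 mM glutamine, 5% FBS and antibiotics, 37 °C, 5% CO2, low passage.” for “modifications.”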

[16] = Selectivity index, ratio of GI50 for Cytotoxicity against human hTERT-BJ cells to ratio of GI50 for antiproliferative activity against human HeLa cells; type: toxicity, cell-based; details: hTERT-BJ cells versus HeLa cells, read-out: RatioGI50
[17] = Selectivity index, ratio of GI50 for Cytotoxicity against human hTERT-BJ cells to ratio of GI50 for antiproliferative activity against human HBL100 cells
[18] = Selectivity index, ratio of GI50 for Cytotoxicity against human hTERT-BJ cells to ratio of GI50 for antiproliferative activity against human WiDr cells; type: toxicity, cell-based; details: hTERT-BJ cells versus WiDr cells, read-out: RatioGI50
[19] = Selectivity index, ratio of GI50 for Cytotoxicity against human hTERT-BJ cells to ratio of GI50 for antiproliferative activity against human A549 cells; type: toxicity, cell-based; details: hTERT-BJ cells versus A549 cells, read-out: RatioGI50
[20] = Selectivity index, ratio of GI50 for Cytotoxicity against human hTERT-BJ cells to ratio of GI50 for antiproliferative activity against human T47D cells; type: toxicity, cell-based; details: hTERT-BJ cells versus T47D cells, read-out: RatioGI50

| SMILES | GI50 (T47D [1]) | GI50 (A549) | GI50 (HeLa [2]) | GI50 (WiDr [3]) | GI50 (HBL-100) | GI50 (SW1573 [4]) | GI50 (SW1573 [5]) | GI50 (SW1573 [6]) | RatioGI50 (SW1573 [7]) | GI50 (SW1573 [8]) | Activity (HeLa [9]) | RatioGI50 (SW1573 [10]) | GI50 at 48 h [11] | also measured |
| --- | --- | --- | --- | --- | --- | --- | --- | --- | --- | --- | --- | --- | --- | --- |
| CCOC(=[Se])Nc1ccc2c(C)cc(=O)oc2c1 | > 100 µM | > 100 µM | > 100 µM | > 100 µM | > 100 µM | – | – | – | – | – | – | – | – | – |
| COc1ccc(NC(=[Se])Nc2ccc3c(C)cc(=O)oc3c2)cc1 | 33 µM | 28 µM | 35 µM | 23 µM | 38 µM | 24 µM | 25 µM | 14 µM | 2.5 | 10 µM | Active | 1.7 | > 100 µM | – |
| CC(=O)O[C@H]1C(=O)[C@@]2(C)[C@H]([C@H](OC(=O)c3ccccc3)[C@]3(O)C[C@H](OC(=O)[C@H](O)[C@@H](NC(=O)c4ccccc4)c4ccccc4)C(C)=C1C3(C)C)[C@]1(OC(C)=O)CO[C@@H]1C[C@@H]2O [PACLITAXEL] | – | – | – | – | – | 0.196 µM | 0.0042 µM | 0.0015 µM | 3 | 0.0016 µM | – | – | – | – |
| Cc1cc(=O)oc2cc(NC(=[Se])Nc3ccccc3)ccc12 | 24 µM | 28 µM | 24 µM | 34 µM | 28 µM | 21 µM | 21 µM | 23 µM | 0.8 | 25 µM | Active | 0.9 | > 100 µM | – |
| Cc1cc(=O)oc2cc(NC(=[Se])Nc3ccc4c(C)cc(=O)oc4c3)ccc12 | 3.6 µM | 3.2 µM | 2.9 µM | 4.5 µM | 3.5 µM | 55 µM | 21 µM | 4.5 µM | 2.3 | 9 µM | – | 12 | 4.9 µM | RatioGI50 (WiDr [12]): <=6; Activity (HeLa [13]): Active; Ratio [14]: 1.65; RatioGI50 (T47D [15]): <=6 |
| CC[C@]1(O)C[C@@H]2CN(CCc3c([nH]c4ccccc34)[C@@](C(=O)OC)(c3cc4c(cc3OC)N(C)[C@H]3[C@@](O)(C(=O)OC)[C@H](OC(C)=O)[C@]5(CC)C=CCN6CC[C@]43[C@@H]65)C2)C1 [VINBLASTINE] | – | – | – | – | – | 2.05 µM | 0.001 µM | 0.0009 µM | 1 | 0.0008 µM | – | – | – | – |
| Cc1cc(=O)oc2cc(NC(=[Se])Nc3ccc(C(F)(F)F)cc3)ccc12 | 8.7 µM | 8.6 µM | 21 µM | 6 µM | 13 µM | 24 µM | 22 µM | 20 µM | 0.9 | 26 µM | Active | 1.2 | 32 µM | – |
| CCCCOC(=[Se])Nc1ccc2c(C)cc(=O)oc2c1 | – | – | – | – | – | – | – | – | – | – | – | – | – | GI50 (hTERT-BJ): Nd(Insoluble) |
| Cc1cc(=O)oc2cc(N=C=[Se])ccc12 | 3.6 µM | 3.6 µM | 12 µM | 4.8 µM | 5 µM | 29 µM | 24 µM | 27 µM | 0.9 | 29 µM | Active | 1.1 | 50 µM | selectivity ratio [16]: ≤ 14; RatioGI50 [17]: <=14; selectivity ratio [18]: ≤ 14; selectivity ratio [19]: ≤ 14; selectivity ratio [20]: ≤ 14 |
| CCCOC(=[Se])Nc1ccc2c(C)cc(=O)oc2c1 | 41 µM | 37 µM | 23 µM | 42 µM | 34 µM | 32 µM | 35 µM | 16 µM | 3 | 12 µM | Active | 2 | 33 µM | – |
| CCCCNC(=[Se])Nc1ccc2c(C)cc(=O)oc2c1 | 2.9 µM | 3 µM | 5.2 µM | 3.8 µM | 2.3 µM | 2.3 µM | 2 µM | 3 µM | 0.7 | 2.7 µM | – | 0.8 | 3.1 µM | RatioGI50 (WiDr [12]): <=6; Activity (HeLa [13]): Active; RatioGI50 (T47D [15]): <=6 |
| Cc1cc(=O)oc2cc(NC(=[Se])Nc3ccc(Br)cc3)ccc12 | 2.8 µM | 2.7 µM | 2.2 µM | 3.5 µM | 2.2 µM | 9.6 µM | 16 µM | 11 µM | 1 | 16 µM | – | 0.9 | 4.4 µM | RatioGI50 (WiDr [12]): <=6; Activity (HeLa [13]): Active; RatioGI50 (T47D [15]): <=6 |
| COC(=[Se])Nc1ccc2c(C)cc(=O)oc2c1 | > 100 µM | > 100 µM | 78 µM | > 100 µM | > 100 µM | – | – | – | – | – | – | – | – | – |
